Bioassay records from PubChem BioAssay.
This is a sample that favours compounds with a hit; in the whole collection about 3.7% have one here.
hERG protect – hERG rescue from dofetilide block, primary screen, cell-based, CHO-hERG, FluxOR thallium flux, dofetilide IC70; dofetilide IC70 present; activation (rescue from dofetilide block), less the hit threshold, % at 10 µM; Voltage-gated inwardly rectifying potassium channel KCNH2 (Homo sapiens), Q12809; 310,000 tested, 0.51% active;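 active = activation above the mean of controls blocked by dofetilide plus 5 SD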;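 also: thallium influx through hERG after potassium depolarization seen as dye fluorescence rise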
Kir21 inh – inhibitors of mouse Kir2.1 inward-rectifier potassium channel. HEK293-Kir2.1, FluxOR thallium flux fluorescence; active compounds read low. B-score at 10 µM. 310,000 tested, 0.85% active. Inward rectifier potassium channel 2 (Mus musculus), P35561. AID 1672, 2009;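 active = fluorescence ratio B-score at or below minus 3 SD of library scores, with starting-brightness B-score within 2 SD, cut at about -4.2 in these data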;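 also: channel flux triggered by added potassium and thallium sulfate stimulus; B-score of peak minus minimum fluorescence over baseline after thallium stimulus; more negative B-score means stronger Kir2.1 block with less thallium influx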
KCNQ1 pot – potentiators or activators of KCNQ1 channel, primary screen, cell-based, thallium flux, high-throughput; 310,000 tested, 0.35% active; CHO-K1 KCNQ1, thallium flux FluxOR fluorescence; active compounds read high; B-score at 10 µM;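 active = fluorescence ratio B-score, a plate-corrected score, at least three library SD, with initial intensity B-score within 5 SD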
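System: Stable KCNQ1 CHO-K1 line | Incubation: 90 min dye loading and 20 min compound exposure, both at room temperature | Measure: Ratio B score | Medium: Assay buffer for compound exposure, DMSO matched across wells | Compound dosing: Single-concentration screen | Probe or stimulus: K+/Tl+ depolarizing stimulus | Measured by: Kinetic FluxOR fluorescence, 10 s baseline plus 110 s post-stimulus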
KCNQ1 block – inhibitors of human KCNQ1 channel, primary screen, cell-based, thallium flux, high-throughput; B-score at 10 µM; Potassium voltage-gated channel subfamily KQT member 1 (Homo sapiens), P51787; AID 2642, 2010; CHO-K1 KCNQ1, FluxOR thallium flux fluorescence; active compounds read high; 310,000 tested, 1.3% active;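 active = compounds whose thallium flux B-score, printed positive for inhibition, exceeds three library SD while starting fluorescence stays within three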;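 also: channel opened by potassium depolarization with thallium stimulus after 20 min compound exposure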
KCNK9 inh – KCNK9 potassium channel inhibitors, primary screen, HEK293 cells, thallium flux. FluxOR thallium flux fluorescence; active compounds read low. B-score at 10 µM. 310,000 tested, 1.2% active. Potassium channel subfamily K member 9 (Homo sapiens), Q9NPC2;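 active = ratio B-score over 3 SD below the library mean, with starting fluorescence within 5 SD of its mean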;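 also: negative B-score means less thallium flux so channel inhibition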
Target sequence (Q9NPC2 whole entry, looked up): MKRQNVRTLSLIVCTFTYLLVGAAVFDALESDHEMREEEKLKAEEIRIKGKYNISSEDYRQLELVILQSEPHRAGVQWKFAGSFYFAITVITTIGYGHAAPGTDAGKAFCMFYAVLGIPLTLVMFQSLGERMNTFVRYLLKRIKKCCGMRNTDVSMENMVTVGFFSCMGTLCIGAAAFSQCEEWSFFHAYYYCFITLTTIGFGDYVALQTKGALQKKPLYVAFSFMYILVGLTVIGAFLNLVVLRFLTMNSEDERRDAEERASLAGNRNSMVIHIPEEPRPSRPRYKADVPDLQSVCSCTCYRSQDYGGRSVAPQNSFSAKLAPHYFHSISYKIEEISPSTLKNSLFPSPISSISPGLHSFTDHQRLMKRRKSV
KCNK3 inh – human KCNK3 channel inhibitors, primary screen, CHO cells, FluxOR thallium flux, B-score. AID 602410, 2012. B-score at 10 µM. FluxOR fluorescence; active compounds read low. 340,000 tested, 0.84% active;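 active = B-score under library mean minus 4 SD, starting fluorescence ratio at most library mean plus 5 SD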;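 also: more negative B-score means stronger inhibition of thallium flux through KCNK3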
KCNK9 inh conf – KCNK9 potassium channel inhibitors, confirmation, HEK293 cells, thallium flux, duplicate | inhibition, % at 10 µM | AID 492992, 2010 | 4,900 tested, 43% active | shares compounds with KCNK9 inh | FluxOR thallium flux fluorescence;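 active = thallium signal inhibited by more than 5 SD of the compound-free buffer control wells, on both duplicate plates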;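 also: 0% = assay buffer control wells without compound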
Kir2-1 spec – mouse Kir2.1 channel inhibition, confirmation, selectivity assay for KCNK9 modulator project, cell-based, HEK293, thallium flux. inhibition, % at 10 µM. Kir2.1 cells, FluxOR thallium flux fluorescence. AID 492993, 2010. shares compounds with KCNK9 inh. 4,900 tested, 4% active;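 active = thallium signal drop more than 5 SD beyond the mean of the no-compound control wells, seen in both duplicate plates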;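 also: signal is fluorescence rise after thallium addition divided by baseline fluorescence; plate controls were assay buffer only for no effect and full block by chlorpromazine control for full effect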
KCNK9 uninduced – thallium flux in non-induced HEK293 cells, confirmation, counter-screen for KCNK9 inhibitor project, cell-based, second counter screen, non-induced KCNK9-HEK293 | shares compounds with KCNK9 inh | FluxOR thallium flux | inhibition, % at 10 µM | 4,900 tested, 40% active;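 active = thallium signal drop beyond 5 SD of the untreated control mean, on both duplicate plates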;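 also: plate controls were buffer only IC0 wells for no effect and SID17386958 at its maximal inhibitory level for full effect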
Active calls of the source: *; i = inactive; x = no result given.

SMILES | hERG protect | Kir21 inh | KCNQ1 pot | KCNQ1 block | KCNK9 inh | KCNK3 inh | KCNK9 inh conf | Kir2-1 spec | KCNK9 uninduced
CCN1C(=O)[C@H]2[C@@H](c3ccc(-c4cccc(Cl)c4)cc3)N[C@@](Cc3ccccc3)(C(=O)OC)[C@H]2C1=O | -16.7 | -0.98 | i | i | i | i | x | x | x
Cc1cccc(/C=C2/C(=O)/C(=C/c3ccccc3C)C3CCC2N3C)c1 (centres undefined) | -7.8 | -0.84 | i | i | i | i | i | i | i
CCOC(=O)C1=C(C)Nc2ccccc2N=C1NC(=O)c1oc2ccccc2c1COC | x | x | x | x | x | i | x | x | x
Cc1cc(C)cc(CC(Cc2nc3ccccc3[nH]2)c2nc3ccccc3[nH]2)c1 (centres undefined) | -7.8 | -0.61 | i | 12* | -8.1* | i | 29.0%* | i | 37.0%*
O=C1CSC(=S)N1/N=C/c1cc(Br)c(O)c(Br)c1 | -32.8 | -9.01 | i | i | -9.83* | i | 64.0%* | 57.0%* | 70.5%*
Oc1ccc(Cl)cc1Cc1cc(Cl)ccc1O | -36.8 | -5.98* | i | i | -14* | i | 58.5%* | i | 35.0%*
CC(C)(C)n1nnnc1C(c1ccc(Cl)cc1)N(Cc1cccnc1)Cc1ccco1 (centres undefined) | -10.0 | -1.28 | i | 6* | -14.4* | -10.1* | 52.0%* | i | 39.0%*
CCCCN(CC)c1nc(N)c(C#N)c(CC#N)c1C#N | -7.1 | -0.03 | i | i | -11.3* | i | 33.0%* | i | 31.5%*
Cc1cccc(-n2cc(CN3CCN(c4ccccn4)CC3)c(-c3cccc(F)c3)n2)c1 | -8.9 | -1.3 | i | i | i | i | x | x | x
COc1ccc(N2CCN(Cc3csc(C)c3-c3ccc(C)cc3)CC2)cc1 | -3.2 | 0.04 | i | i | i | i | i | i | i
COc1cc(/C=C2\C(=N)N3N=C(S(C)(=O)=O)SC3=NC2=O)cc(OC)c1OCCOc1ccccc1C | -31.2 | 1.27 | i | i | i | i | i | i | i
Cn1c(=O)c2c(ncn2CC(=O)Nc2nnc(Cc3ccccc3)s2)n(C)c1=O | -1.9 | -0.88 | i | i | i | i | x | x | x
CCC(C)(C)NC(=O)CN(Cc1ccc(OC)cc1)C(=O)CCC(=O)Nc1nccs1 | -11.8 | -0.91 | i | i | i | i | x | x | x
CC1CCCN(C(=O)CCNC(=O)Cn2cnc3ccccc3c2=O)C1 (centres undefined) | -6.3 | -0.55 | i | i | i | i | x | x | x
COc1ccc(-c2cc(C(F)(F)F)nc(SCc3cccc(C(=O)O)c3)n2)cc1 | -16.1 | -2.16 | i | i | i | i | i | i | i
N#CC(c1ccccc1O)N1N=C(c2ccccc2)CC1c1ccccc1 (centres undefined) | -9.5 | 4.14 | i | 12* | -10.5* | i | 40.5%* | i | 47.0%*
COc1cccc(N2CCN(CC(=O)NC3=Nc4ccccc4N=C(C)C3c3ccccc3)CC2)c1 (centres undefined) | -8.4 | 0.25 | i | i | -14.4* | i | 54.0%* | i | 28.5%*
CCOc1ccc(C(C)=O)cc1CSc1nnc(-c2ccoc2C)n1N | -9.1 | 0.41 | i | i | -9.22* | i | 45.0%* | i | 30.5%*
O=C(COC(=O)Cc1n[nH]c(=O)c2ccccc12)Nc1cccc(C(F)(F)F)c1 | 0.0 | -1.38 | i | i | i | i | x | x | x
Cc1nn(-c2ccccc2)c(Cl)c1/C=N\NC(=O)c1cnccn1 | -9.6 | -0.16 | i | i | i | i | x | x | x
CC(OC(=O)c1ccc(-c2ccc(O)cc2)cc1)C(=O)NC1CCCCC1C (centres undefined) | -5.7 | -0.69 | i | i | i | i | x | x | x
COc1ccccc1N1CCN(/N=C/C=C\c2ccccc2[N+](=O)[O-])CC1 | -16.4 | 2.59 | i | i | i | i | i | i | i
Cc1ccc(C)c(N2CCN(CCCc3ccccc3)CC2)c1 | -2.8 | -0.18 | i | i | i | i | i | i | i
CC(C)c1nc(N2CCN(C(=O)c3ccco3)CC2)c(C#N)c2c1COC(C)(C)C2 | -21.5 | -2.13 | i | i | i | i | x | x | x
Cc1ccc(/C=N/Nc2cc(C)nc(NCc3ccccc3)n2)cc1 | -7.5 | -0.3 | i | i | i | i | x | x | x
SMILES | hERG protect | Kir21 inh | KCNQ1 pot | KCNQ1 block | KCNK9 inh | KCNK3 inh | KCNK9 inh conf | Kir2-1 spec | KCNK9 uninduced
CCOC(=O)c1ccc(NC(=O)C2C3CCCCC32)cc1 (centres undefined) | -3.0 | 1.03 | i | i | -9.42* | i | i | i | i
O=C(Nc1cccc(Cl)c1)c1ccc(S(=O)(=O)NCC2CCCO2)cc1 (centres undefined) | -4.3 | 0.97 | i | i | i | i | x | x | x
Cc1ccc(CN2C(=O)C(Cc3ccccc3)Nc3ncnc(N4CCCCC4)c32)cc1 (centres undefined) | -8.5 | 1.61 | i | i | -13.7* | i | 64.5%* | i | 38.0%*
Cc1ccccc1N1C(=O)CC(Sc2nnc(-c3ccccc3)o2)C1=O (centres undefined) | -11.9 | 1.01 | i | i | i | i | x | x | x
N#C/C(=C/c1ccc(OCc2ccc(C(=O)O)cc2)c(Br)c1)c1cccc(F)c1 | -10.7 | 2.13 | i | i | i | i | i | i | i
COC(=O)c1cccnc1-n1c(=O)c2cccnc2n(Cc2cccc(OC)c2)c1=O | -10.2 | -1.18 | i | i | i | i | x | x | x
Cc1cccc(-n2nc(C(=O)Nc3ccccc3)n3c(=O)cc(-c4ccccc4)nc23)c1 | -11.2 | 0.15 | i | i | i | i | i | i | i
CN(CC(=O)Nc1ccccc1C(F)(F)F)C(=O)CCc1nc2ccccc2c(=O)[nH]1 | -18.9 | 0.25 | i | i | i | i | x | x | x
